The source made the active and inactive calls. No cut-off for these calls is given here.

A short description of series [1]: Genotoxicity in human SH-SY5Y cells assessed as nuclear abnormalities by measuring total notched mutations at 100 ug/ml incubated for 24 hrs by Hoechst 33258 staining based fluorescent microscopy (reference value: 5). The class given is toxicity, cell-based. Particulars: dose 100 µg/ml.
The test system of series [2] is SH-SY5Y. The series is described as follows: Antialzheimer activity against RA/BDNF-treated human SH-SY5Y cells assessed as cell viability at 12.5 to 100 ug/ml incubated for 24 hrs by MTT assay. The class given is functional, cell-based. Particulars: dose 12.5-100 µg/ml. An outline of the steps: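 SH-SY5Y grown in DMEM:F12 with 10% FBS at 37 °C, 5% CO2. Differentiated with 10 µM retinoic acid to day 8 (3% FBS medium refreshed every 2 days), then 25 nM BDNF for 5 days. Compound exposure, then MTT for 3 h at 37 °C. Formazan dissolved in DMSO, absorbance at 570 nm. 1.0% Triton X-100 as control.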
(Tetrazolium assays rely on reduction of a dye to a coloured formazan, in cell work by metabolically active cells.)

Series [3] in a line: Genotoxicity in human SH-SY5Y cells assessed as nuclear abnormalities by measuring total micronucleus at 100 ug/ml incubated for 24 hrs by Hoechst 33258 staining based fluorescent microscopy (reference value: 6). To be noted: dose 100 µg/ml. The class given is toxicity, cell-based.
Series [4] can be described thus: Genotoxicity in human SH-SY5Y cells assessed as nuclear abnormalities by measuring total lobbed nucleus at 100 ug/ml incubated for 24 hrs by Hoechst 33258 staining based fluorescent microscopy (reference value: 5). The class given is toxicity, cell-based. Particulars: dose 100 µg/ml.
A short description of series [5]: Genotoxicity in human SH-SY5Y cells assessed as mean nuclear abnormalities measured per 1000 cells at 100 ug/ml incubated for 24 hrs by Hoechst 33258 staining based fluorescent microscopy (reference value: 0.016 +/- 0.007). The class given is toxicity, cell-based. Particulars: dose 100 µg/ml.
The subject of series [6] is SH-SY5Y. The experiment in a line: Neuroprotective activity against amyloid beta 1-42-treated human SH-SY5Y cells assessed as decrease in AChE activity incubated for 30 mins by microplate reader analysis (reference value: 459.6 +/- 32.152 mU/ml). The class given is functional. Particulars: dose 0.5 mM.
Series [7] relates to SH-SY5Y. The experiment in a line: Neuroprotective activity against amyloid beta 1-42-treated human SH-SY5Y cells assessed as decrease in beta-secretase activity measured per mg protein incubated for 30 mins by microplate reader analysis (reference value: 54.35 +/- 4.34 RFU). The class given is functional. To be noted: 0.5 h.
Another series has as its target Acetylcholinesterase (Homo sapiens, UniProt P22303). The series is described as follows: Inhibition of AChE (unknown origin) using acetylthiocholine iodide as substrate prewarmed for 10 mins followed by substrate addition measured after 15 mins by DTNB assay. The gist of the method:
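Purified AChE at 0.005 unit per well in 50 mM Na2HPO4, pH 7.7. Test compound at 0.5 mM per well, read at 405 nm, then preincubated 10 min at 37 °C. Started with acetylthiocholine iodide and DTNB (each 0.5 mM per well). Absorbance at 405 nm after 15 min at 37 °C. Eserine reference, triplicate; % inhibition versus control, IC50 by kinetics fitting.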

For another series, the target named is Beta-secretase 1 (Homo sapiens, UniProt P56817). The series is described as follows: Inhibition of BACE1 (unknown origin) expressed in baculovirus expression system using Rh-EVNLDAEFKQuencher peptide substrate incubated for 90 mins by FRET assay.
Sequence of Beta-secretase 1 (P56817 whole entry): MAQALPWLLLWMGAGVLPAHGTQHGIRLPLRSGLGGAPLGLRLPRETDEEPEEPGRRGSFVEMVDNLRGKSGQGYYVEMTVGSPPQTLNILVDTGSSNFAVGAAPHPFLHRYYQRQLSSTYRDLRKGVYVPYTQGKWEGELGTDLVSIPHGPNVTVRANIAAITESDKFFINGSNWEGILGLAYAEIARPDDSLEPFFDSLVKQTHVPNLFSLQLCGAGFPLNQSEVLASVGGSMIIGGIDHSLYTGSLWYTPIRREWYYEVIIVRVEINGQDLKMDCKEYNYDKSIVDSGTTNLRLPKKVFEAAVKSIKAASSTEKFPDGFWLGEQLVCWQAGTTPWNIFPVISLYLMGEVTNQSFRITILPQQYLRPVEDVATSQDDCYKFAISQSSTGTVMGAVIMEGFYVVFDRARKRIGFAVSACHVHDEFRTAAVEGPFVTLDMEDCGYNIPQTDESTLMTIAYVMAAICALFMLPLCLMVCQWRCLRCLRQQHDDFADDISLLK
Series [8] has as its system SH-SY5Y. The series is described as follows: Neuroprotective activity against amyloid beta 1-42-treated human SH-SY5Y cells assessed as reduction in beta amyloid aggregation by Congo Red dye based analysis relative to control. The class given is functional. Also noted: scale not given: the % may be the effect or the level left. An outline of the steps: (§1)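 SH-SY5Y differentiated with RA then BDNF. Aβ1-42 pre-fibrillized at 20 µM in medium for 24 h, then 20 µM added with compounds for 24 h. Cells fixed in 4% paraformaldehyde at 4 °C for 30 min. Stained with 1 µM Congo red for 1 h in the dark, washed with PBS, dye extracted into DMSO, absorbance at 497 nm.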

Series [9] concerns SH-SY5Y. The experiment in a line: Neuroprotective activity against amyloid beta 1-42-treated human SH-SY5Y cells assessed as increase in cell viability at 50 ug/ml incubated for 24 hrs by MTT assay relative to control. To be noted: dose 50 µg/ml.
Series [10] concerns SH-SY5Y. The experiment in a line: Neuroprotective activity against amyloid beta 1-42-treated human SH-SY5Y cells assessed as reduction in beta amyloid aggregation by Congo Red dye based analysis. The class given is functional, cell-based. An outline of the steps:
as §1

For series [11], the system named is SH-SY5Y. The series is described as follows: Neuroprotective activity against amyloid beta 1-42-treated human SH-SY5Y cells assessed as increase in cell viability at 25 ug/ml incubated for 24 hrs by MTT assay relative to control. Particulars: dose 25 µg/ml.

Sequence of Acetylcholinesterase (P22303 whole entry): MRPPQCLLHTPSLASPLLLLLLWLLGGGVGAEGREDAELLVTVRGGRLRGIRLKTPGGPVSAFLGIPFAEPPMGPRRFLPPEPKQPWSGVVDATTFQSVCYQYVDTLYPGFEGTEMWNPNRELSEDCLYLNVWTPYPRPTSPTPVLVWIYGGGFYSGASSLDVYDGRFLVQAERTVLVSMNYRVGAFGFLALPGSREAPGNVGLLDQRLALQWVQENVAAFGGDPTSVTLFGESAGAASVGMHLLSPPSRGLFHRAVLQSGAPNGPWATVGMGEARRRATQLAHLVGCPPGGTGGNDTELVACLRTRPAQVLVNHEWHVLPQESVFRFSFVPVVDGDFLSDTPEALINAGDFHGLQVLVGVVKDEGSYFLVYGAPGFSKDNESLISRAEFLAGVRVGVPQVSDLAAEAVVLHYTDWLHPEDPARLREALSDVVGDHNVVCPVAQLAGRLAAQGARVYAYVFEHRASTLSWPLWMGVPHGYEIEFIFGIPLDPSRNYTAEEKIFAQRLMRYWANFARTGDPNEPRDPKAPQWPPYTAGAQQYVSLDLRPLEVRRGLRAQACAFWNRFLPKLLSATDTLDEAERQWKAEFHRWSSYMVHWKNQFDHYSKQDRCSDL

Broadly, the IC50 is the concentration at which inhibition is half-maximal. With `COc1ccc(/C=C/c2nc(-c3ccc(OC)cc3)cs2)cc1`, the Activity is given as 5 in [1]; 6 in [3]; 6 in series [4]; 0.017 in series [5]; 397.6 mU/ml in the series on SH-SY5Y [6]; 14.13 RFU with SH-SY5Y [7]. Moreover, the values for the Activity with SH-SY5Y [8] and in the series with SH-SY5Y [9] were above 80% and around 34%, respectively. In addition, the result with SH-SY5Y [2] was Active. Besides, the IC50 is 197 µM at Acetylcholinesterase and 78.2 µM against Beta-secretase 1.

On to `Brc1ccc(-c2csc(/C=C/c3ccccc3)n2)cc1`, for which the Activity is listed as 9 in series [1]; 4 in series [3]; 5 in series [4]; 0.017 in series [5]; 375.6 mU/ml in the series with SH-SY5Y [6]; 17.41 RFU in the series on SH-SY5Y [7]. Also, the Activity in the series on SH-SY5Y [11] is around 30%. Besides, the result in the series on SH-SY5Y [2] and with SH-SY5Y [10] was Active. Further, the results for the IC50 on Acetylcholinesterase and against Beta-secretase 1 were 229 µM and 44.4 µM, respectively.
